High-throughput results as filed in PubChem BioAssay.
DDE Tn6 FP inh: DD(E)-Tn6 binding inhibition, primary FP screen; Fibrin DD(E) TRITC-Tn6 fluorescence polarization displacement; 370,000 tested, 0.21% active; inhibition, % at 8.3 µM;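 active = inhibition above a per-campaign cutoff: mean of compounds within control limits plus 3 SD, cut at about 15% in these data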;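 also: 0% = median of all compound wells on the plate and 100% = blocking peptide control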
Target sequence (P02675 whole entry, looked up): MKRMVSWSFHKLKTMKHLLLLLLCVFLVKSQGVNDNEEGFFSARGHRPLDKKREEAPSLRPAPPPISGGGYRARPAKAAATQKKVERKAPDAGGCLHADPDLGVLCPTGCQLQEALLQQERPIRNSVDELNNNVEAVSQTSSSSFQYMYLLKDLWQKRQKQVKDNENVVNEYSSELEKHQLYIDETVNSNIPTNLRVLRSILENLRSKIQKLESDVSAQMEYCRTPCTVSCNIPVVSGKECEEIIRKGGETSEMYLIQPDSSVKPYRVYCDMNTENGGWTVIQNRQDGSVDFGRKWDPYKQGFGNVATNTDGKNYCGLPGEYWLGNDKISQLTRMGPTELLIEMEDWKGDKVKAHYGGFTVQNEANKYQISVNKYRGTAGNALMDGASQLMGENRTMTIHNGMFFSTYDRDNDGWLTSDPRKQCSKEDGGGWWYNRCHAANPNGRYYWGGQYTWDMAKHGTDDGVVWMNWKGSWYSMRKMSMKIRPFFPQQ
Ins promoter up: MIN6 insulin promoter up-regulation; z-score at 5 µM; AID 1625; MIN6 insulin promoter-GFP reporter, high-content imaging; stronger effect = higher value; 190,000 tested, 0.3% active;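 active = z-score above 3 at 5 µM with at least 500 cells counted in the well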
ABCG2 inh: inhibitors of human ABCG2 transporter, ABCB1 counter-screen | Q9UNQ0 | IgMXP3 cells, JC-1 efflux, flow cytometry | inhibition, % at 6.6 µM | 190,000 tested, 0.1% active;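 active = inhibition above 80%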;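 also: 0% = DMSO and 100% = nicardipine control wells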
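test system = two drug-resistant human cell lines, ABCG2 and ABCB1 | amount = 3 million cells/mL final, two lines in 1:1 ratio | reagent = JC-1 transporter substrate | doses = one concentration, 6.6 µM final | incubation = 10 min at 25 °C | signal = flow cytometric JC-1 green MFI at 530 nm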
ABCB1 inh: inhibitors of human ABCB1 transporter, ABCG2 counter-screen. 190,000 tested, 0.067% active. AID 1326. inhibition, % at 6.6 µM. CCRF-Adr cells, JC-1 efflux, flow cytometry; in the data active = inhibition above about 40%;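 also: 0% = vehicle and 100% = reference inhibitor; higher value means more JC-1 retained so stronger ABCB1 efflux block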
Tn7 DDE FP: inhibitors of Tn7 peptide binding to human fibrin DD(E). inhibition, % at 8.3 µM. P02675. AID 720508. FP displacement of FITC-Tn7 peptide from fibrin DD(E); 0% = median of compound wells per plate. 370,000 tested, 0.13% active;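 active = inhibition above the mean of compounds falling within the control limits plus 3 SD of them, cut at about 14% in these data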;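 also: 0% = plate median of compound wells and 100% = 10 µM Aha-Tn7 peptide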
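Test system – human fibrin DD(E) · Times – 10 min preincubation, 3 h with tracer, room temperature · Detection – fluorescence polarization of the labelled Tn7 tracer · Measure – percent inhibition normalized to high-control wells · Benchmarks – high control wells with 10 µM unlabelled Aha-Tn7 peptide (full inhibition) · Repeats – singlicate testing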
GRK2 inh: blocks RNA aptamer binding to human GRK2 | inhibition of aptamer binding, % at 10 µM | P25098 | 330,000 tested, 0.59% active | bead flow cytometry, FAM-aptamer displacement from GRK2;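 active = inhibition of aptamer binding above 40%, roughly 3 SD of noise, on plates passing a quality check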;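 also: median bead fluorescence of bound FAM aptamer so fluorescent compounds give negative values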
Tn7 DDE conf: DD(E)-Tn7 binding inhibition, FP confirmation; 460 tested, 5% active; AID 720628; inhibition, % at 8.3 µM; FP displacement of TRITC-Tn7 peptide from DD(E); 0% set at plate's compound-well median; shares compounds with Tn7 DDE FP;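 active = inhibition above the campaign cutoff, the mean of compounds within control limits plus 3 SD, cut at about 14% in these data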;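 also: 100% = median FP of high control wells holding Aha-Tn7 inhibitor peptide; displacers lower polarization since freed probe rises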
Tn7 DDE ctr: counter-screen hit for Tn7 peptide-fibrin DD(E) binding disruption; AID 720633; inhibition, % at 8.3 µM; shares compounds with Tn7 DDE FP; 460 tested, 3% active; TRITC-Tn7 probe displacement, fluorescence polarization;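 active = inhibition above the cutoff, the mean of compounds lying between the control bounds plus 3 SD of those compounds, cut at about 17% in these data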;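 also: 0% = median of compound sample wells and 100% = excess unlabeled Aha-Tn7 peptide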
Starred values were filed as active, the others as inactive. The list is not random: actives were taken first. Their share in the collection is about 0.99%.

NS(=O)(=O)c1ccc(NCc2c(F)cccc2Cl)cc1 was read as DDE Tn6 FP inh -1.6, Ins promoter up 2.76, ABCG2 inh 7.9, ABCB1 inh -0.3 and Tn7 DDE FP -4.8.
Screening Cc1ccc(NC(=O)C2CC(O)CN2C(=O)OCc2ccccc2)cc1C (centres undefined) returned DDE Tn6 FP inh 5.3, Tn7 DDE FP 14.7*, Tn7 DDE conf 7.4 and Tn7 DDE ctr 2.9.
COc1ccc(N=C(N)NC(=O)OCc2ccccc2)cc1 was read as DDE Tn6 FP inh -8.6 and Tn7 DDE FP 7.7.
For COC(=O)[C@]12C[C@H](CC(=O)N3CCCCC3)C(=O)N(Cc3ccc4c(c3)OCO4)C1=C[C@H](C(C)C)O[C@@H]2C1CC1 the results were DDE Tn6 FP inh 9.6 and Tn7 DDE FP -3.8.
For O=C(NCCO)C1(C(=O)C2CC2)CC(c2ccccc2C(F)(F)F)=NO1 (centres undefined) the results were DDE Tn6 FP inh 5.1 and Tn7 DDE FP -0.8.
For Cc1ccc[n+](-c2nc([O-])sc2C=O)c1 the results were DDE Tn6 FP inh -3.4, Ins promoter up -0.18, ABCG2 inh -0.3, ABCB1 inh 0.3, Tn7 DDE FP 24.9*, GRK2 inh 0.0, Tn7 DDE conf 5.1 and Tn7 DDE ctr -2.6.
`CC(=O)OCCNc1cc(N2CCN(C)CC2)c2noc3c2c1C(=O)c1ccccc1-3` gave DDE Tn6 FP inh 10.2, Ins promoter up 1.78, ABCG2 inh 19.2, ABCB1 inh 5.6 and Tn7 DDE FP 1.7.
`CN(C)S(=O)(=O)c1ccc(C(=O)NCC(=O)N/N=C/c2cccs2)cc1` gave DDE Tn6 FP inh 8.8, Ins promoter up 0.65, ABCG2 inh 1.9, ABCB1 inh 0.5, Tn7 DDE FP 14.7*, GRK2 inh 0.0, Tn7 DDE conf -2.4 and Tn7 DDE ctr -3.1.
For CC[C@@]12C(=O)N(c3ccc(OC)cc3)C(=O)N1[C@H](c1ccc(Cl)cc1)[C@@H]1C(=O)N(C3CCCCC3)C(=O)[C@@H]12 the results were DDE Tn6 FP inh 2.9, Tn7 DDE FP 15.6*, GRK2 inh 0.0, Tn7 DDE conf 6.7 and Tn7 DDE ctr -0.5.
O=C(/C=C/Nc1ccc(F)cc1)c1ccc(Br)cc1 was read as DDE Tn6 FP inh -8.2, Ins promoter up 0.56, ABCG2 inh 3.6, ABCB1 inh 0.1, Tn7 DDE FP 1.1 and GRK2 inh 4.0.
Screening CC(=O)c1nc(N2C(=O)CC(Cc3cccc(C)c3)C2=O)sc1C (centres undefined) returned DDE Tn6 FP inh -6.0, Ins promoter up 0.01, ABCG2 inh 0.5, ABCB1 inh 0.2, Tn7 DDE FP 16.1*, GRK2 inh 2.0, Tn7 DDE conf 1.7 and Tn7 DDE ctr 2.1.
`Cc1ccc(NC(=S)NNC(=O)c2cnccn2)cc1` gave DDE Tn6 FP inh 3.1 and Tn7 DDE FP -0.6.
`CCOC(=O)N1CCN(C(=O)C(=O)c2cn(CC(=O)N3CCCCCC3)c3ccccc23)CC1` gave DDE Tn6 FP inh -1.0, Tn7 DDE FP 7.0 and GRK2 inh 29.0.
`COc1ccc(N2C(=O)NC3CC2(C)Oc2ccccc23)cc1` (centres undefined) gave DDE Tn6 FP inh -4.2, Ins promoter up -0.89, ABCG2 inh 5.0, ABCB1 inh 0.6, Tn7 DDE FP 15.8*, GRK2 inh 0.0, Tn7 DDE conf 0.5 and Tn7 DDE ctr 2.7.
Screening COc1ccc(NC(=O)CCS(=O)(=O)c2cccc3nonc23)cc1 returned DDE Tn6 FP inh 7.1, Ins promoter up 0.1, ABCG2 inh -0.5, ABCB1 inh -0.2, Tn7 DDE FP 0.9 and GRK2 inh 1.0.
CCCCOCCCNC(=O)C[C@H]1C[C@@]2(C(=O)OC)C(=C[C@H](C(C)C)O[C@@H]2C2CC2)N(CCc2ccc(OC)c(OC)c2)C1=O was read as DDE Tn6 FP inh 7.5 and Tn7 DDE FP 2.9.
`O=C(COC(=O)COc1ccccc1[N+](=O)[O-])Nc1ccc2c(c1)OCO2` gave DDE Tn6 FP inh 2.5, Tn7 DDE FP -1.6 and GRK2 inh 2.0.
O=C(C(=Cc1ccccc1)c1ccccc1)c1ccccc1 was read as DDE Tn6 FP inh 9.8, Tn7 DDE FP 16.1*, Tn7 DDE conf 0.4 and Tn7 DDE ctr -1.3.
For O=C(Nc1cccc(Cl)c1)N1CCCC1 the results were DDE Tn6 FP inh 5.5, Ins promoter up -0.53, ABCG2 inh 1.1, ABCB1 inh 0.2, Tn7 DDE FP 14.1*, GRK2 inh 3.0, Tn7 DDE conf -0.3 and Tn7 DDE ctr -2.1.
Screening CC(C)(C)NC(=O)C(c1ccc(C#N)cc1)n1c(=O)c(-c2ccco2)nc2ccccc21 (centres undefined) returned DDE Tn6 FP inh -1.8 and Tn7 DDE FP -3.5.
Screening CCOc1cc(/C=C2\CCCc3c2nc2ccccc2c3C(=O)O)ccc1OC returned DDE Tn6 FP inh -0.6, Tn7 DDE FP 64.4*, GRK2 inh 0.0, Tn7 DDE conf 31.4* and Tn7 DDE ctr -1.6.
COc1ccc(CCNC(=O)CC2SC(=NCc3ccccc3)NC2=O)cc1 (centres undefined) was read as DDE Tn6 FP inh 1.3, Ins promoter up -0.04, ABCG2 inh 1.2, ABCB1 inh 0.0, Tn7 DDE FP 14.5*, GRK2 inh 0.0, Tn7 DDE conf -1.8 and Tn7 DDE ctr -6.1.
For Cc1cccc(C(=O)Nc2nc3ncccn3c2-c2ccc(F)cc2)c1 the results were DDE Tn6 FP inh -10.4 and Tn7 DDE FP -3.3.
O=c1ccc(-c2ccc(S(=O)(=O)N3CCCCC3)o2)n[nH]1 was read as DDE Tn6 FP inh 5.7, Tn7 DDE FP 13.8*, GRK2 inh 2.0, Tn7 DDE conf -0.7 and Tn7 DDE ctr 0.0.
Screening CCc1ccccc1NC(=S)NC1CC2CCC(C1)N2Cc1ccc(F)cc1 (centres undefined) returned DDE Tn6 FP inh -11.1, Ins promoter up -0.32, ABCG2 inh -0.4, ABCB1 inh -0.1, Tn7 DDE FP 14.2*, GRK2 inh 2.0, Tn7 DDE conf -3.3 and Tn7 DDE ctr -11.2.
Screening CCCS(=O)(=O)n1nc(-c2ccc(C)cc2)cc1N returned DDE Tn6 FP inh 5.1, Ins promoter up -0.81, ABCG2 inh 1.6, ABCB1 inh 0.4, Tn7 DDE FP 13.9*, GRK2 inh 0.0, Tn7 DDE conf -0.7 and Tn7 DDE ctr -2.0.
